PGC1a acetyl inh – modulators of PGC1a acetylation | U2OS PGC1a acetylation, AlphaScreen anti-acetyl-lysine; with virally co-expressed GCN5 acetyltransferase | inhibition, % at 15.6 µM | 350,000 compounds, 0.17% hits | AID 651687;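 active = every replicate shows inhibition of at least 40%; inconclusive = mean inhibition at least 40% but some replicate below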;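 also: 0% = neutral control wells and 100% = positive control wells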
FN deposition inh – fibronectin deposition inhibition | AH1F fibroblasts, Alexa488-fibronectin deposition fluorescence, overnight | inhibition, % at 12.6 µM | 350,000 compounds, 0.086% hits | AID 743247;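 active = mean inhibition across replicates of 30% or more, regardless of how many single replicates reach that level; inconclusive = mean under 30% yet at least half of replicates reach 30%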;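 also: positive control wells lacked labelled fibronectin entirely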
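Assay system: AH1F fibroblasts assembling fluorescent fibronectin matrix; Amount: 10000 AH1F cells per well; Buffer or medium: DMEM, 2% serum; Probe or stimulus: Alexa488-fibronectin, 24 nM final in well; Doses: single compound dose, delivered by pin transfer; Incubation: 1 h adhesion, overnight exposure; Measured by: fluorescence 485/525 nm; Read-out: fibronectin deposition inhibition.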
DENV2 CPE rescue – DENV2-induced cell death inhibition; CPE inhibition, % at 9.99 µM; AID 651640; DENV2-infected cells, cytopathic effect rescue, plate reader; 350,000 compounds, 1.7% hits; in the data active = CPE inhibition above about 20%, passing the limit was not always enough; inconclusive = no clear call, values can overlap the other calls; tested in BHK-21 cells;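 also: 0% = median of neutral control wells and 100% = median of positive control wells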
Env fusion inh – HIV envelope-mediated fusion inhibition; HeLa-JRFL Env/CEM21 cell fusion, luciferase; inhibition, % at 12.3 µM; 360,000 compounds, 1.1% hits;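 active = mean replicate inhibition score of at least 50 and every replicate individually at or above 50; inconclusive = only one of the two criteria met; inactive = mean below 50 and not all replicates reaching 50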;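 also: 0% = plate neutral controls and 100% = maraviroc near 300 nM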
PglD inh – blocks C. jejuni PglD acetyltransferase activity | purified PglD enzyme, DTNB colorimetric CoA detection | AID 602405 | 360,000 compounds, 0.098% hits | inhibition, % at 12.5 µM; in the data active = inhibition above about 16%, passing the limit was not always enough; inconclusive = no clear call, values can overlap the other calls
rRNA inh HTS – inhibitors of bacterial rRNA selective over humanized ribosomes. E. coli WT GFP vs humanized-ribosome RFP mutants, fluorescence, 24 h; hits give low values; DMSO median 0, no signal -100. GFP signal change (wild-type ribosome), % (no concentration beside the values). 350,000 compounds, 1.6% hits;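 active = significant combined selectivity score with lowered wild-type GFP, culture density cut under 30%, mutant RFP and density less affected; inactive = any of these conditions unmet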
An asterisk follows results filed as active; ? = inconclusive; nt = no result shown; ! = a repeat was not active; [ ] = another dose, or the depositor's remark. The list is not random: actives were taken first. Their share in the collection is about 3.5%.

SMILES	PGC1a acetyl inh	FN deposition inh	DENV2 CPE rescue	Env fusion inh	PglD inh	rRNA inh HTS
CCc1cc2c(=O)c(-c3nc4ccccc4n3C)c(C(C)C)oc2c(CN2CCN(C)CC2)c1O	-1	nt	nt	57*	5	nt
Cc1ccnc(NC(=O)c2cccc(NC(=O)Cc3ccccc3)c2)c1	-19	-2	-2	-41	nt	-32*
c1ccc(N=Nc2ccc3cccccc2-3)cc1	1	-15	-6	-56	-3	-20*
O=C(NCc1cccnc1)Nc1ccc(Cl)cc1Cl	2	10	-8	57*	1	-2
COc1ccc(-c2[nH]ncc2-c2ccc(Cl)cc2)c(O)c1	-4	nt	nt	nt	-1	nt
COc1ccc(OC)c(-c2nnc3n2N=C(c2ccc(OC)c(OC4CCOC4)c2)CS3)c1 (stereo not drawn)	-9	2	4	-182	11	-28*
Cc1ccc(S(=O)(=O)N2C[C@@H]3[C@H]4CC[C@H](C4)[C@@H]3[C@@H](C)[C@@H]2c2cn(Cc3ccccc3)c3ncccc23)cc1	nt	nt	11	18	-1	9
Cc1cccnc1	-3	nt	21*	nt	3	2
O=C(O)C[C@@H]1C=C[C@H](NC(=O)CCN2CCCCC2)[C@H](CO)O1	1	1	0	nt	nt	4
O=C1C=CC2(O[C@H](c3ccccc3)[C@@H](c3ccccc3)O2)[C@H](Sc2ccccc2O)C1	nt	45*	-5	-113	nt	-12
CC(C)NC(=O)N(C)C[C@H]1Oc2ccc(NC(=O)c3ccncc3)cc2CC(=O)N([C@H](C)CO)C[C@@H]1C	-10	-5	?	nt	4	3
O=C([C@H]1[C@H](CO)[C@H]2Cn3c(cccc3=O)[C@H]2N1C(=O)C1CCCC1)N1CCOCC1	2	-1	-2	nt	nt	3
CCC12C(=O)C(CC)(C(c3ccccc3)=C1c1ccccc1)[C@@H]1C(=O)N(c3ccc(C)cc3)C(=O)C12 (stereo partly drawn)	nt	10	4	92*	nt	11
N#C[C@@H]1[C@H](c2ccc(C3=CCCCC3)cc2)[C@H](CO)N1C(=O)NC1CCCC1	nt	3	27*	nt	nt	-1
C=CC[C@@H](CC(=O)NCCO)C(=O)N[C@@H](C)COC(=O)[C@H](CC=C)CC(=O)OC(C)(C)C	nt	-4	46*	-32	0	1
C[C@H](CO)N1C[C@H](C)[C@H](CN(C)Cc2ccc(C(=O)O)cc2)Oc2c(NC(=O)c3nc4ccccc4s3)cccc2C1=O	5	6	2	2[16.7 µM]	-1	-6
CC(=O)N1[C@H](CO)[C@H](c2ccccc2)C12CN(S(=O)(=O)c1ccccc1)C2	nt	-1	-12	nt	nt	1
C=CCC[C@@H](Cc1ccc(F)cc1)C(=O)OC[C@@H](NC(=O)[C@H](CC=C)CC(=O)NCCO)C(C)(C)C	-13	-8	-2	102*	7	-3
COCC(=O)Nc1ccc2c(c1)OC[C@@H](C)NC[C@H](C)[C@@H](OC)CN(C)C2=O	nt	-15	9	3[16.7 µM]	-1	1
O=C(Nc1ccc(F)c(Cl)c1)c1cc(C2CCCN(S(=O)(=O)c3ccccc3)C2)on1 (stereo not drawn)	-15	28	6	31	7	-5
Fc1ccc(N2CCN(Cc3nnc(-c4ccccc4)o3)CC2)cc1	nt	-11	-7	14	nt	2
N#C[C@@H]1[C@H](c2ccccc2-c2ccc(F)cc2)[C@H](CO)N1C(=O)Cc1ccccc1	-3	0	-7	nt	nt	-17
COCCNC(=O)c1c(N)[nH]c(C(=O)c2ccc(Br)cc2)c1-c1ccc(Br)cc1	nt	2	34*	13	nt	nt
Cc1ccc(SCC(=O)Nc2ccc(S(=O)(=O)Nc3nccs3)cc2)cc1	nt	1	nt	nt	nt	-37*
CO[C@@H]1CN(C)C(=O)c2ccc(NS(=O)(=O)c3cn(C)cn3)cc2OC[C@H](C)N(C)C[C@H]1C	-2	-5	-2	6[16.7 µM]	1	3
SMILES	PGC1a acetyl inh	FN deposition inh	DENV2 CPE rescue	Env fusion inh	PglD inh	rRNA inh HTS
Cc1cccc(N2CCN(C(=O)CNC(=O)C3CCCCC3)CC2)c1C	12	-2	-4	56*	4	0
COc1ccc2c3c([nH]c2c1)[C@@H](CO)NCC31CCN(C(=O)C2CCCC2)CC1	nt	nt	78*	nt	nt	-2
Cc1noc(C)c1S(=O)(=O)Nc1ccc2c(c1)C(=O)N([C@H](C)CO)C[C@@H](C)[C@H](CN(C)C(=O)c1ccncc1)OCCCC[C@@H](C)O2	-15	nt	-1	-7[16.7 µM]	-3	1
C[C@@H]1CN([C@H](C)CO)C(=O)Cc2cc(NC(=O)Cc3ccccc3)ccc2O[C@H]1CN(C)S(C)(=O)=O	12	nt	-8	11[16.7 µM]	-1	-1
CCN(C[C@H]1N[C@@](C)(C(=O)OC)[C@H]2C(=O)N(C)C(=O)[C@@H]12)S(=O)(=O)c1ccc(-c2ccccc2)cc1	nt	-4	20*	-57	0	-11
C[C@@H]1CCCCO[C@H](CN(C)S(=O)(=O)c2ccc(Cl)cc2)[C@H](C)CN([C@@H](C)CO)C(=O)c2cc(NC(=O)Nc3ccc4c(c3)OCO4)ccc2O1	2	-4	34*	-3[16.7 µM]	0	4
NC(=O)c1sc2nccc(Nc3ccccc3)c2c1N	nt	3	nt	93*	4	nt
CCC(C(=O)NCc1ccccc1)n1c(CSCCOc2ccccc2)nc2ccccc21 (stereo not drawn)	nt	7	5	?	nt	-8
C[C@H]1CN([C@@H](C)CO)C(=O)CCCn2nncc2CO[C@H]1CN(C)S(=O)(=O)c1ccc(Oc2ccccc2)cc1	37	0	30*!	-12	-1	-26
COc1cccc(-c2cnc3c(c2)C(=O)N([C@H](C)CO)C[C@H](C)[C@H](CN(C)C(=O)Nc2cccc4ccccc24)O3)c1	5	nt	-10	89*[16.7 µM]	4	-4
CCC(=O)N1[C@H](C#N)[C@@H](c2ccccc2-c2cccc(C)c2)[C@@H]1CO	-1	-12	-10	nt	nt	1
O=C(Nc1cccc(Cl)c1)c1ccc(Cn2cc(Cl)cn2)cc1	-8	1	-1	-31	-1	-26*
COc1cccc(C(=O)Nc2cccc(-c3nc4ncccc4o3)c2C)c1	18	nt	nt	nt	5	nt

Bioassay records from PubChem.
